# Assay results: ChEMBL document CHEMBL1629579, “Correlating echinocandin MIC and kinetic inhibition of fks1 mutant glucan synthases for Candida albicans: implications for interpretive breakpoints” (Antimicrob Agents Chemother, 2009)
# Numbered stars: 1 amine (or outer) side, 2 acyl side, 3 side chain; on linkers, the order of the positions; unused ones are H or OH. Bridge positions count the residues as written; N and C are the ends. Square brackets hold non-standard residues; d marks the D form. Peptide text beside a SMILES is read from it. * marks the point of attachment. hTyr(3S-OH,4S-OH,3'-OSO3H) = N[C@H](C(=O)O)[C@H](O)[C@@H](O)c1ccc(O)c(OS(=O)(=O)O)c1; Orn(4R-OH,5R-OH) = O=C([C@H](C[C@@H](O)[C@@H](O)N[*:3])N[*:1])[*:2]; Pro(3S-OH,4S-Me) = C[C@H]1CN[C@H](C(=O)O)[C@H]1O; X1 = CCCCCOc1ccc(-c2cc(-c3ccc(C(=O)*)cc3)no2)cc1; Gln(3R-OH) = NC(=O)C[C@@H](O)[C@H](N)C(=O)O; Hyp = O=C(O)[C@@H]1C[C@@H](O)CN1
# Experiments:
# [1] = system: Candida albicans; assay: Antimicrobial activity against Candida albicans 90028 by M27-A3 method in presence of 50% human serum; assay type: functional
# How it was run: (§1)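 Broth microdilution per CLSI M27-A3 in RPMI 1640, done in triplicate on three separate days. Each strain was tested with and without 50% human serum. C. krusei ATCC 6258 and C. parapsilosis ATCC 22019 served as QC strains. Arithmetic means are reported, and geometric means were used for comparison.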
# [2] = system: Candida albicans; assay: Antimicrobial activity against Candida albicans 1002 by M27-A3 method; assay type: functional
# How it was run: (§2)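 Broth microdilution per CLSI M27-A3 in RPMI 1640, with and without 50% human serum, in triplicate. C. krusei ATCC 6258 and C. parapsilosis ATCC 22019 served as quality-control strains. MIC reported as arithmetic mean of three repetitions on separate days.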
# [3] = system: Candida albicans; assay: Antimicrobial activity against Candida albicans 3107 by M27-A3 method in presence of 50% human serum; assay type: functional; how it was run: as §1
# [4] = system: Candida albicans; assay: Antimicrobial activity against Candida albicans 3795 by M27-A3 method; assay type: functional; how it was run: as §2
# [5] = system: Candida albicans; assay: Antimicrobial activity against Candida albicans 3795 by M27-A3 method in presence of 50% human serum; assay type: functional; how it was run: as §1
# [6] = system: Candida albicans; assay: Antimicrobial activity against Candida albicans 119 harboring FKS1 T1921C mutant gene and FKS1 hotspot1 F641L mutant gene by M27-A3 method; assay type: functional; how it was run: as §1
# [7] = system: Candida albicans; assay: Antimicrobial activity against Candida albicans 119 harboring FKS1 T1921C mutant gene and FKS1 hotspot1 F641L mutant gene by M27-A3 method in presence of 50% human serum; assay type: functional; how it was run: as §1
# [8] = system: Candida albicans; assay: Antimicrobial activity against Candida albicans 177 harboring FKS1 T1922C mutant gene and FKS1 hotspot1 F641S mutant gene by M27-A3 method; assay type: functional; how it was run: as §1
# [9] = system: Candida albicans; assay: Antimicrobial activity against Candida albicans 177 harboring FKS1 T1922C mutant gene and FKS1 hotspot1 F641S mutant gene by M27-A3 method in presence of 50% human serum; assay type: functional; how it was run: as §1
# [10] = system: Candida albicans; assay: Antimicrobial activity against Candida albicans 2762 harboring FKS1 T1922C mutant gene and FKS1 hotspot1 F641S mutant gene by M27-A3 method; assay type: functional; how it was run: as §1
# [11] = system: Candida albicans; assay: Antimicrobial activity against Candida albicans 89 harboring FKS1 C1934A mutant gene and FKS1 hotspot1 S645Y mutant gene by M27-A3 method; assay type: functional; how it was run: as §1
# [12] = system: Candida albicans; assay: Antimicrobial activity against Candida albicans 85 harboring FKS1 C1934T mutant gene and FKS1 hotspot1 S645F mutant gene by M27-A3 method; assay type: functional; how it was run: as §1
# [13] = system: Candida albicans; assay: Antimicrobial activity against Candida albicans 149 harboring FKS1 G1942T mutant gene and FKS1 hotspot1 D648Y mutant gene by M27-A3 method in presence of 50% human serum; assay type: functional; how it was run: as §1
# [14] = system: Candida albicans; assay: Antimicrobial activity against Candida albicans 122 harboring FKS1 C1946A mutant gene and FKS1 hotspot1 P649H mutant gene by M27-A3 method; assay type: functional; how it was run: as §1
# [15] = system: Candida albicans; assay: Antimicrobial activity against Candida albicans 121 harboring FKS1 G4082A mutant gene and FKS1 hotspot2 R1361H mutant gene by M27-A3 method; assay type: functional; how it was run: as §1
# [16] = system: Candida albicans; assay: Antimicrobial activity against Candida albicans 121 harboring FKS1 G4082A mutant gene and FKS1 hotspot2 R1361H mutant gene by M27-A3 method in presence of 50% human serum; assay type: functional; how it was run: as §1
# [17] = system: Candida albicans; assay: Antimicrobial activity against Candida albicans 90 harboring FKS1 G4082R mutant gene and FKS1 hotspot2 R1361R/H mutant gene by M27-A3 method in presence of 50% human serum; assay type: functional; how it was run: as §1
# [18] = Inhibition of Candida albicans 177 1,3-beta-D-glucan synthase subunit FKS1p T1922C mutant
# How it was run: (§3)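 Enzyme is product-entrapped 1,3-β-D-glucan synthase, enriched from membranes of each strain grown at 37°C with shaking in YPD broth to early stationary phase. Filtration polymerization assay uses [3H]UDPG, started by adding enzyme and run 60 min at 25°C. Echinocandins are added as serial dilutions, with 1% DMSO controls for anidulafungin. IC50 is from a variable-slope sigmoidal fit; values are triplicate arithmetic means.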
# [19] = Inhibition of Candida albicans 2762 1,3-beta-D-glucan synthase subunit FKS1p T1922C mutant; how it was run: as §3
# [20] = Inhibition of Candida albicans 89 1,3-beta-D-glucan synthase subunit FKS1p C1934A mutant; how it was run: as §3
# [21] = Inhibition of Candida albicans 122 1,3-beta-D-glucan synthase subunit FKS1p C1946A mutant; how it was run: as §3
# [22] = Inhibition of Candida albicans 121 1,3-beta-D-glucan synthase subunit FKS1p G4082A mutant; how it was run: as §3
# [23] = system: Candida albicans SC5314; assay: Activity at Candida albicans SC5314 1,3-beta-D-glucan synthase subunit FKS1p
# How it was run: (§4)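 Glucan synthase from cells grown at 37°C with vigorous shaking to early stationary phase in YPD. Membrane enzyme enriched by product entrapment. Serial echinocandin dilutions; ANF controls held 1% DMSO. Reaction started by adding enzyme, run 60 min at 25°C in a filtration polymerization assay, stopped on ice. IC50 from a variable-slope sigmoidal fit; means of three repetitions on separate days.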
# [24] = system: Candida albicans; assay: Activity at Candida albicans 36082 1,3-beta-D-glucan synthase subunit FKS1p; how it was run: as §4
# [25] = system: Candida albicans; assay: Activity at Candida albicans 1002 1,3-beta-D-glucan synthase subunit FKS1p; how it was run: as §4
# [26] = system: Candida albicans; assay: Activity at Candida albicans 119 1,3-beta-D-glucan synthase subunit FKS1p T1921C mutant
# How it was run: (§5)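 Product-entrapped 1,3-β-D-glucan synthase from cells grown in YPD at 37°C to early stationary phase. Wells held 50 mM HEPES pH 7.5, 10% glycerol, 1.5 mg/ml BSA, 25 mM KF, 1 mM EDTA, 25 μM GTP-γ-S, 1 μg enzyme and [3H]UDPG (0.015–2 mM). Reactions ran 60 min at 25°C. Vmax and Km came from Lineweaver-Burke plots, in triplicate.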
# [27] = system: Candida albicans; assay: Activity at Candida albicans 177 1,3-beta-D-glucan synthase subunit FKS1p T1922C mutant; how it was run: as §5
# [28] = system: Candida albicans; assay: Activity at Candida albicans 205 1,3-beta-D-glucan synthase subunit FKS1p T1933C mutant; how it was run: as §5
# [29] = system: Candida albicans; assay: Activity at Candida albicans 5415 1,3-beta-D-glucan synthase subunit FKS1p T1933C mutant; how it was run: as §5
# [30] = system: Candida albicans; assay: Activity at Candida albicans 85 1,3-beta-D-glucan synthase subunit FKS1p C1934T mutant; how it was run: as §5
# [31] = system: Candida albicans; assay: Activity at Candida albicans 90 1,3-beta-D-glucan synthase subunit FKS1p G4082R mutant; how it was run: as §5
# [32] = system: Candida albicans; assay: Activity at Candida albicans A15-10 1,3-beta-D-glucan synthase subunit FKS1p T1933C mutant
compound,measurement,setting,value
"CCCCCOc1ccc(-c2cc(-c3ccc(C(=O)N[C@H]4C[C@@H](O)[C@@H](O)NC(=O)[C@@H]5[C@@H](O)[C@@H](C)CN5C(=O)[C@H]([C@H](O)CC(N)=O)NC(=O)[C@H]([C@H](O)[C@@H](O)c5ccc(O)c(OS(=O)(=O)O)c5)NC(=O)[C@@H]5C[C@@H](O)CN5C(=O)[C@H]([C@@H](C)O)NC4=O)cc3)no2)cc1 [MICAFUNGIN] (X1-[Orn(4R-OH,5R-OH)]T[Hyp][hTyr(3S-OH,4S-OH,3'-OSO3H)][Gln(3R-OH)][Pro(3S-OH,4S-Me)]; lactam 1-C)",MIC,[1],0.5 µg/mL
same,MIC,[2],0.04 µg/mL
same,MIC,[3],0.5 µg/mL
same,MIC,[4],0.03 µg/mL
same,MIC,[5],0.5 µg/mL
same,MIC,[6],0.33 µg/mL
same,MIC,[7],8 µg/mL
same,MIC,[8],1 µg/mL
same,MIC,[9],16 µg/mL
same,MIC,[10],1 µg/mL
same,MIC,[11],4 µg/mL
same,MIC,[12],2.67 µg/mL
same,MIC,[13],4 µg/mL
same,MIC,[14],0.83 µg/mL
same,MIC,[15],0.25 µg/mL
same,MIC,[16],8 µg/mL
same,MIC,[17],4 µg/mL
same,IC50,[18],1.441 µg/mL
same,Ki,[18],4.40423 µg/mL
same,IC50,[19],1.693 µg/mL
same,Ki,[19],1.44788 µg/mL
same,IC50,[20],2.533 µg/mL
same,Ki,[20],0.86713 µg/mL
same,IC50,[21],0.9246 µg/mL
same,Ki,[21],2.58853 µg/mL
same,IC50,[22],0.4982 µg/mL
same,Ki,[22],0.84048 µg/mL
same,Km,[23],125 µM
same,Vmax,[23],6.72 nmol/min
same,Km,[24],89 µM
same,Vmax,[24],5.87 nmol/min
same,Km,[25],122 µM
same,Vmax,[25],5.8 nmol/min
same,Km,[26],54 µM
same,Vmax,[26],2.54 nmol/min
same,Km,[27],50 µM
same,Vmax,[27],4.4 nmol/min
same,Km,[28],116 µM
same,Vmax,[28],5.54 nmol/min
same,Km,[29],98 µM
same,Vmax,[29],3.12 nmol/min
same,Km,[30],25 µM
same,Vmax,[30],1.83 nmol/min
same,Km,[31],31 µM
same,Vmax,[31],2.36 nmol/min
same,Km,[32],91 µM
same,Vmax,[32],3.26 nmol/min
